In article PMC5115981 (Cancer chemotherapy and pharmacology, 2016):
pIC50: −log10 of the molar value. “And” between values parts separate entries of the source, which are not always exact repeats. Identical values can stand only once.

Columns and labels:
[1] = system: pSTAT3 from IL-6 induction in a Cal33 cell line; details: read-out: IC50, inhibiting pSTAT3 from IL-6 induction; cited from earlier work
[2] = Stability of UPCDC-10205 in mouse plasma; format: in vitro ADME
Summary of the method: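 Assay evaluation in control mouse plasma used QCs at 2.5, 30 and 800 ng/mL. 100 µL samples were spiked with deuterated internal standard, precipitated with acetonitrile, and supernatants dried at 37 °C under nitrogen before positive-ion MRM LC-MS/MS. Recovery and ion suppression were assessed at the 30 ng/mL QC. Also tested: bench stability during sample preparation for 4 h at room temperature, and three −80 °C freeze/thaw cycles.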

[3] = Single dose pharmacokinetics in mice; format: in vivo, mouse
Summary of the method: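 Fasted female heterozygous Foxn1nu/Foxn1+ mice, 3 per time point (5–1440 min), received a single dose by one of three routes: 4.0 mg/kg in 10% Solutol HS IV via tail vein; the same formulation by oral gavage; or 30 mg/kg PO in 1% CMC suspension. Vehicle controls were taken at 5 and 1440 min. Sampling: cardiac-puncture EDTA plasma, tissues including brain, and metabolic-cage urine. Analysis by LC-MS/MS with a deuterated internal standard. Group means underwent non-compartmental analysis; […].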

[4] = Mouse liver microsome incubation; format: in vitro ADME
Summary of the method: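 Microsomes from livers of female heterozygous Foxn1nu/Foxn1+ mice, with protein measured against a BSA standard. Incubations contained 0.5 mg/mL microsomal protein, 1,000 ng/mL drug, […], 0.1 M phosphate (pH 7.4) and <0.1% acetonitrile. Stopped with acetonitrile at 0, 15, 30, 45, 60 and 90 min, in triplicate. A positive control was run at 0 and 90 min. LC-MS used an analogue internal standard and calibrators in buffer with 0.5 mg/mL BSA. Results given as % of 0 min.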

mice [5] = assay: Single dose IV toxicity study in mice; format: in vivo, mouse; details: single IV dose 4 mg/kg
Summary of the method: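 Male and female heterozygous Foxn1nu/Foxn1+ mice, 5 per group, fasted overnight. Single 4 mg/kg IV tail-vein dose from a 0.4 mg/mL solution in 10% Solutol HS15 in sterile water (0.01 ml/g), alongside vehicle-treated mice. Body weights and clinical signs followed over 14 days, then necropsy for gross pathology. The dose tested was capped by maximum solubility.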

[6] = Plasma protein binding by rapid equilibrium dialysis; format: in vitro ADME, mouse; details: for fraction unbound at 4 h, 1000 ng/mL: mouse, plasma, pH 7.2, plasma protein binding
Summary of the method: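 Rapid equilibrium dialysis with control mouse plasma spiked to 1,000 ng/mL from a DMSO stock (organic <0.1%). Four 200 µL replicates were dialysed against PBS (pH 7.2), shaken at 37 °C for 4 h. Both compartments were quantified by LC-MS/MS against a curve in 1:1 PBS:plasma, with samples diluted to match the matrix. Assay LLQ was 1 ng/mL.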

mice [7] = assay: Multiple dose; format: in vivo, mouse; details: IV daily for 5 days at 4, 2.7, 1.3 mg/kg, female mice
Summary of the method: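 Female heterozygous Foxn1nu/Foxn1+ mice, 5 per group, fasted overnight before dosing. Test compound given IV by lateral tail vein daily for 5 days, in 10% Solutol HS15 in sterile water at 0.01 ml/g body weight; a vehicle group was included. Body weights tracked before, during and after dosing over a 14 day observation period, followed by necropsy for gross pathology.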

[8] = female, heterozygous Foxn1nu/Foxn1+, mouse, brain, iv, 4 mg/kg
[9] = female, heterozygous Foxn1nu/Foxn1+, mouse, brain, po, 4 mg/kg
[10] = female, heterozygous Foxn1nu/Foxn1+, mouse, brain, po, 30 mg/kg
[11] = female, heterozygous Foxn1nu/Foxn1+, mouse, kidney, iv, 4 mg/kg
[12] = female, heterozygous Foxn1nu/Foxn1+, mouse, kidney, po, 4 mg/kg
[13] = female, heterozygous Foxn1nu/Foxn1+, mouse, kidney, po, 30 mg/kg
[14] = female, heterozygous Foxn1nu/Foxn1+, mouse, liver, iv, 4 mg/kg
[15] = female, heterozygous Foxn1nu/Foxn1+, mouse, liver, po, 4 mg/kg
[16] = female, heterozygous Foxn1nu/Foxn1+, mouse, liver, po, 30 mg/kg
[17] = female, heterozygous Foxn1nu/Foxn1+, mouse, lung, iv, 4 mg/kg
[18] = female, heterozygous Foxn1nu/Foxn1+, mouse, lung, po, 4 mg/kg
[19] = female, heterozygous Foxn1nu/Foxn1+, mouse, lung, po, 30 mg/kg
[20] = female, heterozygous Foxn1nu/Foxn1+, mouse, muscle, iv, 4 mg/kg
[21] = female, heterozygous Foxn1nu/Foxn1+, mouse, muscle, po, 30 mg/kg
[22] = female, heterozygous Foxn1nu/Foxn1+, mouse, plasma, iv, 4 mg/kg
[23] = female, heterozygous Foxn1nu/Foxn1+, mouse, plasma, po, 4 mg/kg
[24] = female, heterozygous Foxn1nu/Foxn1+, mouse, plasma, po, 30 mg/kg
[25] = female, heterozygous Foxn1nu/Foxn1+, mouse, red blood cells (RBC), iv, 4 mg/kg
[26] = female, heterozygous Foxn1nu/Foxn1+, mouse, red blood cells, po, 4 mg/kg
[27] = female, heterozygous Foxn1nu/Foxn1+, mouse, skeletal muscle, po, 4 mg/kg
[28] = mouse plasma spiked at 1,000 ng/mL, RED, 37 °C, 4 hours, calculated using the LLQ value (1 ng/mL)

COc1ccc(C2=Nn3c(nnc3-c3cc(-c4ccc(Cl)cc4)n[nH]3)SC2C)cc1 (centres unmarked) [UPCDC-10205, 3-(3-(4-chlorophenyl)-1H-pyrazole-5-yl)-6-(4-methoxyphenyl)-7-methyl-7H-[1,2,4]triazolo[3,4-b][1,3,4]thiadiazine]
pIC50 [1]: 5.66
stability in plasma during sample preparation ([2]; QCM (30 ng/mL), 4 h at room temperature): 100.8%
recovery at 30 ng/mL ([2]; mouse): 112%
AUC(0-t) [3, 8]: 1.73 µg·h/mL
Tmax [3, 8]: 15 min
Cmax ([3]; female, heterozygous Foxn1nu/Foxn1+, mouse, brain, iv, 4 mg/kg, mice, IV 4 mg/kg in 10% Solutol HS, brain): 1.64 µg/mL
AUC(0-t) [3, 9]: 0.03 µg·h/mL
Tmax [3, 9]: 60 min
Cmax ([3]; female, heterozygous Foxn1nu/Foxn1+, mouse, brain, po, 4 mg/kg, mice, PO 4 mg/kg in 10% Solutol HS, brain): 0.0154 µg/mL
AUC(0-t) [3, 10]: 0.0334 µg·h/mL
Tmax [3, 10]: 5 min
Cmax ([3]; female, heterozygous Foxn1nu/Foxn1+, mouse, brain, po, 30 mg/kg, mice, PO 30 mg/kg suspension in 1% CMC, brain): 0.049 µg/mL
AUC(0-t) [3, 11]: 3.24 µg·h/mL
Tmax [3, 11]: 5 min
Cmax ([3]; female, heterozygous Foxn1nu/Foxn1+, mouse, kidney, iv, 4 mg/kg, mice, IV 4 mg/kg in 10% Solutol HS, kidney): 4.62 µg/mL
AUC(0-t) [3, 12]: 0.428 µg·h/mL
Tmax [3, 12]: 30 min
Cmax ([3]; female, heterozygous Foxn1nu/Foxn1+, mouse, kidney, po, 4 mg/kg, mice, PO 4 mg/kg in 10% Solutol HS, kidney): 0.308 µg/mL
AUC(0-t) [3, 13]: 0.272 µg·h/mL
Tmax [3, 13]: 5 min
Cmax ([3]; female, heterozygous Foxn1nu/Foxn1+, mouse, kidney, po, 30 mg/kg, mice, PO 30 mg/kg suspension in 1% CMC, kidney): 0.404 µg/mL
AUC(0-t) [3, 14]: 1.47 µg·h/mL
Tmax [3, 14]: 30 min
Cmax ([3]; female, heterozygous Foxn1nu/Foxn1+, mouse, liver, iv, 4 mg/kg, mice, IV 4 mg/kg in 10% Solutol HS, liver): 2.78 µg/mL
AUC(0-t) [3, 15]: 0.3 µg·h/mL
Tmax [3, 15]: 5 min
Cmax ([3]; female, heterozygous Foxn1nu/Foxn1+, mouse, liver, po, 4 mg/kg, mice, PO 4 mg/kg in 10% Solutol HS, liver): 0.22 µg/mL
AUC(0-t) [3, 16]: 0.542 µg·h/mL
Tmax [3, 16]: 5 min
Cmax ([3]; female, heterozygous Foxn1nu/Foxn1+, mouse, liver, po, 30 mg/kg, mice, PO 30 mg/kg suspension in 1% CMC, liver): 0.564 µg/mL
AUC(0-t) [3, 17]: 2.68 µg·h/mL
Tmax [3, 17]: 5 min
Cmax ([3]; female, heterozygous Foxn1nu/Foxn1+, mouse, lung, iv, 4 mg/kg, mice, IV 4 mg/kg in 10% Solutol HS, lung): 4.49 µg/mL
AUC(0-t) [3, 18]: 0.63 µg·h/mL
Tmax [3, 18]: 4.98 min
Cmax ([3]; female, heterozygous Foxn1nu/Foxn1+, mouse, lung, po, 4 mg/kg, mice, PO 4 mg/kg in 10% Solutol HS, lung): 0.414 µg/mL
AUC(0-t) [3, 19]: 0.186 µg·h/mL
Tmax [3, 19]: 5 min
Cmax ([3]; female, heterozygous Foxn1nu/Foxn1+, mouse, lung, po, 30 mg/kg, mice, PO 30 mg/kg suspension in 1% CMC, lung): 0.331 µg/mL
AUC(0-t) [3, 20]: 1.63 µg·h/mL
Tmax [3, 20]: 15 min
Cmax ([3]; female, heterozygous Foxn1nu/Foxn1+, mouse, muscle, iv, 4 mg/kg, mice, IV 4 mg/kg in 10% Solutol HS, muscle): 1.9 µg/mL
Cmax ([3]; female, heterozygous Foxn1nu/Foxn1+, mouse, muscle, po, 4 mg/kg, mice, PO 4 mg/kg in 10% Solutol HS, muscle): 0.0512 µg/mL
AUC(0-t) [3, 21]: 0.14 µg·h/mL
Tmax [3, 21]: 5 min
Cmax ([3]; female, heterozygous Foxn1nu/Foxn1+, mouse, muscle, po, 30 mg/kg, mice, PO 30 mg/kg suspension in 1% CMC, muscle): 0.189 µg/mL
AUC(0-inf) [3, 22]: 1.02 µg·h/mL
AUC(0-t) [3, 22]: 1.02 µg·h/mL
Tmax [3, 22]: 5 min
half-life [3, 22]: 36 min
Cmax ([3]; female, heterozygous Foxn1nu/Foxn1+, mouse, plasma, iv, 4 mg/kg, mice, IV 4 mg/kg in 10% Solutol HS, plasma): 1.71 µg/mL
Vd ([3]; female, heterozygous Foxn1nu/Foxn1+, mouse, plasma, iv, 4 mg/kg, Vd, mice, IV 4 mg/kg, plasma): 3.4 L/kg
Vd ([3]; female, heterozygous Foxn1nu/Foxn1+, mouse, plasma, iv, 4 mg/kg, Vss, mice, IV 4 mg/kg, plasma): 2 L/kg
clearance ([3]; female, heterozygous Foxn1nu/Foxn1+, mouse, plasma, iv, 4 mg/kg, clearance, mice, IV 4 mg/kg, plasma): 3.91 L/h/kg
bioavailability ([3]; female, heterozygous Foxn1nu/Foxn1+, mouse, plasma, oral, 30 mg/kg): 0.3%
AUC(0-t) [3, 23]: 0.0521 µg·h/mL
Tmax [3, 23]: 30 min
half-life [3, 23]: 48 min
Cmax ([3]; female, heterozygous Foxn1nu/Foxn1+, mouse, plasma, po, 4 mg/kg, mice, PO 4 mg/kg in 10% Solutol HS, plasma): 0.035 µg/mL
AUC(0-t) [3, 24]: 0.0257 µg·h/mL
Tmax [3, 24]: 60 min
half-life [3, 24]: 204 min
Cmax ([3]; female, heterozygous Foxn1nu/Foxn1+, mouse, plasma, po, 30 mg/kg, mice, PO 30 mg/kg suspension in 1% CMC, plasma): 0.0067 µg/mL
AUC(0-t) [3, 25]: 0.556 µg·h/mL
Tmax [3, 25]: 5 min
Cmax ([3]; female, heterozygous Foxn1nu/Foxn1+, mouse, red blood cells (RBC), iv, 4 mg/kg, mice, IV 4 mg/kg in 10% Solutol HS, RBC): 0.98 µg/mL
Cmax ([3]; female, heterozygous Foxn1nu/Foxn1+, mouse, red blood cells (RBC), po, 4 mg/kg, mice, PO 4 mg/kg in 10% Solutol HS, RBC): 0.016 µg/mL
AUC(0-t) [3, 26]: 0.0235 µg·h/mL
Tmax [3, 26]: 30 min
AUC(0-t) [3, 27]: 0.0914 µg·h/mL
Tmax [3, 27]: 60 min
level in pooled urine as % of the total amount administered ([3]; mice, IV 4 mg/kg, 0-6 h collection): 0.0011%
level in pooled urine as % of the total amount administered ([3]; mice, IV 4 mg/kg, 6-24 h collection): 0.0010%
clearance ([3]; mice, IV 4 mg/kg, plasma, 4 mg/kg): 3.9 L/h/kg
peak plasma concentration after IV dosing ([3]; mice, IV 4 mg/kg, 4 mg/kg): 1.7 µg/mL and 4.0 µM
plasma level by the 6 h time point ([3]; mice, IV 4 mg/kg, LLQ 1 ng/mL): below the lower limit of quantitation
%F (oral bioavailability, using AUC0-t) ([3]; mice, PO 4 mg/kg in 10% Solutol HS vs IV 4 mg/kg, plasma, 4 mg/kg): 5.1%
level in pooled urine as % of the total dose ([3]; mice, PO 4 mg/kg, 0-6 h): 0.0077%
urine concentration ([3]; mice, PO 4 mg/kg, 6-24 h): below the LLQ
time of Cmax after administration ([3]; mice, PO 4 mg/kg, plasma): 0.5 h
plasma concentrations after the 2 h time point ([3]; mice, PO 4 mg/kg, LLQ 1 ng/mL): below the LLQ
time of Cmax after administration ([3]; mice, PO 30 mg/kg in 1% CMC suspension, plasma): 1.0 h
urine concentration ([3]; mice, PO 30 mg/kg in 1% CMC, all urine samples): below the LLQ
amount excreted in urine ([3]; mice, renal excretion): < 0.1 % of dose
tissue distribution ([3]; mice, tissue levels compared with plasma): extensive tissue distribution
metabolic stability among the four analogues ([4]; mouse liver microsome incubation): metabolically most stable
substrate depletion in the initial incubation ([4]; mouse liver microsomes, NADPH, 90 min): 20%
clinical appearance after single dose (mice [5]; male and female mice, 14 day observation, 4 mg/kg): not toxic
gross pathology upon necropsy after single dose (mice [5]; necropsy after 14 day observation): no gross pathology was detected
body weight after single dose (mice [5]; within first 24 h after injection): no apparent weight loss
concentration in the plasma portion of the RED device ([6]; average of 4 replicates, 37 °C, 4 hours): 1,091 ng/mL
concentration in the saline buffer portion of the RED device ([6]; below the 1 ng/mL assay LLQ): 0.0002 µg/mL
plasma protein binding [6, 28]: > 99.9%
fraction unbound at 4 h, 1000 ng/mL ([6]; mouse plasma spiked at 1,000 ng/mL, RED, 37 °C, 4 hours, calculated using 0.2 ng/mL): ~0.0002
fraction unbound at 4 h, 1000 ng/mL [6, 28]: < 0.0009
body weights vs vehicle control group, multiple dose (mice [7]): no statistical differences
gross pathology upon necropsy, multiple dose (mice [7]): no signs of gross pathology
signs or symptoms of toxicity, multiple dose (mice [7]; 14 day observation): not toxic
